These results are taken from the EternaBench riboswitch data.

For this series, the system named is MS2 coat protein. Briefly: apparent Kd, MS2 coat protein; higher = weaker binding; RNA-MaP array; FMN 200 µM where present. Summed up: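 Stalled E. coli RNA polymerase produced the designs on Illumina sequencing-chip clusters. SNAP-549-labelled MS2 coat protein was added from 0.7 or 1.5 nM, doubling to 3 µM, without and then with constant ligand, in 100 mM Tris-HCl pH 7.5, 80 mM KCl, 4 mM MgCl2, BSA, DTT, yeast tRNA and Tween-20. The apparent Kd is the median of filtered per-cluster fits of green signal normalised to red-channel RNA signal and control-cluster median Fmax.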

The mark [1] stands for this setting: designed as: OFF switch for flavin mononucleotide, no ligand.
The mark [2] stands for this setting: ligand present: flavin mononucleotide, designed as: OFF switch for flavin mononucleotide.
Setting [3] is: designed as: ON switch for flavin mononucleotide, no ligand.
Setting [4] is: ligand present: flavin mononucleotide, designed as: ON switch for flavin mononucleotide.

As usually defined, the apparent Kd is a dissociation constant that holds for the conditions of the assay.

For “GGAUGUCUGGAGGAUAUACAGACUAUUAGAUCAGUAGAAGGUCAGACAUGAGGAUCACCCAUGUUAGUGUAUCC”, the “apparent Kd” value under setting [1] amounted to 52 nM and the “apparent Kd” value under setting [2] came to 473 nM.
For “AAUUAUUUGUAGAAGGAAGGAGAUUUUGUAUUCUUAGGAUAUACUAUUACAUGAGGAUCACCCAUGUUUGAAGGGUUGCUAUGU” the same measures were 74.2 nM and 82.2 nM.
On to “ACAGAUGCUGACAUGAGGAUCACCCAUGUUAGAUUGUUAUGUCAGGAUAUUAUCUGGCAACCAGAUGAGAAGGGACCAUCUGUU”, for which the “apparent Kd” value is, setting by setting: under setting [3], 15.6 nM; under setting [4], 7.31 nM.
With “UCCUGGCGAGGAUAUACAAUGUUUUUCGCGUGUAGUUGGAAACAUGAGGAUCACCCAUGUAGAAGGUGCUACUG”, the “apparent Kd” value was determined as 32.6 nM under setting [1] and 25.6 nM under setting [2].
For “UUAUGUGUCGUAGGAUAUCAUUAGAUUUGUAAUUUAAUUGUAAUUUACAUAUGAGAAGGACGUUUACAUGAGGAUCACCCAUGU” the same measures were 15.9 nM and 14.6 nM.
Consider “AAAAGACAUGAGGAUCACCCAUGUCAAGACGUGGGAGGAUAUGUAUGGAAACCAGACUGUACAGAAGGCCUUUGUC”, for which the “apparent Kd” value runs as follows: under setting [3], 46.8 nM; under setting [4], 20.1 nM.
For “AAGUUUUUACAAGGAUAUCAAUUGUUUCUAAAUUCAACAUGAGGAUCACCCAUGUAACAAUGGAGUGAGAAGGUGUGUUGGCAA” the same measures were 86.8 nM and 141 nM.
Turning to “ACUUGUUAUUUAAUCAUUGAAUUGUAGGAUAUACUUACAUGAGGAUCACCCAUGUUAACAUGGAUGUAGAAGGACAUCUCAUUU”, the “apparent Kd” value came out at 98.9 nM under setting [1] and 55.1 nM under setting [2].
Consider “GCCUCAGAAUUAAUUGUGAGAAGCAGAAGGCUAUAUCUUAUGUUAAACAUGAGGAUCACCCAUGUAGAGGAUAUGCUAUUACAG”, for which the “apparent Kd” value under setting [1] is 7.68 nM and the “apparent Kd” value under setting [2] was 17.7 nM.
As to “GAAAAACAUGAGGAUCACCCAUGUGAGAAUAUGGGAGGAUAUUCAAAGACGAAAGUCAAAGAAGAAGGCCUAAAAG”, the “apparent Kd” value runs as follows: under setting [3], 153 nM; under setting [4], 37.4 nM.
Take “CUUUUGUGAGGAUAUUAGUAGUAAAAAAAUAAAAUUACUACUGAGAAGGCACAUGAGGAUCACCCAUGUUUCUC”: the “apparent Kd” value amounted to 28.2 nM under setting [1] and 115 nM under setting [2].
Consider “GUAAAACAAACUAACAUGAGGAUCACCCAUGUGAGGAGGCUCAGAAGGGCGUGGAAAAUUUCCUCGCAGGAUAUGAACCUCAUU”, for which the “apparent Kd” value was 70.8 nM under setting [3] and 9.66 nM under setting [4].
On to “GUCAGCUUGUGAGGAUAUACAACACUGCUUCGGCAGUGUAUUAAGAUCACAUGAGGAUCACCCAUGUAGAAGGCACGAGCUGAU”, for which the “apparent Kd” value by setting is: under setting [1], 14 nM; under setting [2], 257 nM.
For the sequence “GCAUGCUAUGUCAGGAUAUACCUGUGGAUACAUAGGUAGAAGGGACAUGAGGAUCACCCAUGUCCUAAUCAUGC”, the “apparent Kd” value runs as follows: under setting [1], 12.8 nM; under setting [2], 14.9 nM.
In the same order, the values of “AUACAUGAGGAUCACCCAUGUUACUGGGUCUUAAUAGAACGUAGAAGGAUGAUAUUAUAAAUAACAUAGGAUAUACAAUAUUGU” are 132 nM and 64.2 nM.
Consider “GCUAGAUUUGCAGGAUAUUGUAAUUUAUUAUUUCAAGAAGGGCAUUACAUGAGGAUCACCCAUGUCAUCCUAUGGUUUACUAGC”, for which the “apparent Kd” value runs as follows: under setting [1], 9.57 nM; under setting [2], 23.1 nM.
As to “GGGAAGUGCCAGAAGGCUCCCGGAUUCCUAGGGAGAGGAUAUGGCACAUGAGGAUCACCCAUGUGGUAGAUCUGUUUCGAAGUG”, the “apparent Kd” value under setting [1] stood at 30.4 nM and the “apparent Kd” value under setting [2] was 16.9 nM.
Consider “GCCAUCGCAUGAGGAUAUGCUCCGGUUUCCGGAGCAGAAGGCAUGUAAUAAGACAUGAGGAUCACCCAUGUAGUUAAGAUGGCA”, for which the “apparent Kd” value is, setting by setting: under setting [3], 7.11 nM; under setting [4], 5.55 nM.
Take “GCUAUAGCGGAGGAUAUCCCGAAAAGAAGUUUAGGAGAAGGCCGCACAUGAGGAUCACCCAUGUGAGUCCGCAA”: the “apparent Kd” value was determined as 22.7 nM under setting [1] and 119 nM under setting [2].
Consider “UAGAACCUAGGAUAUACUUGGACCACUAAUGCACAGAUAUAACAUGAGGAUCACCCAUGUAGAAGGAGGAGUAA”, for which the “apparent Kd” value is, setting by setting: under setting [1], 40.4 nM; under setting [2], 32.4 nM.
For the sequence “UCUGGUCGAGGAUAUACGUGACGUGCUUCGGCACGAGGUCUACAUGAGGAUCACCCAUGUAGAAGGCGACCAGA”, the “apparent Kd” value by setting is: under setting [1], 17.1 nM; under setting [2], 48 nM.
Take “GGGUACAUCGGAGGAUAUCAUGUAAAUACAUGAGGAUCACCCAUGUCGAUGGAGACAUCGGAGAUUGAGAAGGGCGAUGUACCG”: the “apparent Kd” value reads like this: under setting [3], 647 nM; under setting [4], 75.8 nM.
For “UUUGCAUUCCGAGGAUAUUCAUUUAAUGACUUCACAUGAGGAUCACCCAUGUGGCGCUUGCGCCGGGAGAAGGCGGUUUGCUUU”, the “apparent Kd” value under setting [3] amounted to 25.6 nM and the “apparent Kd” value under setting [4] was 24.1 nM.
For the sequence “AAUGUGUCAGGAUAUUGUUAGUUUAGUUGUUUGUAUUAGUUCGAGAAGGGACAUGAGGAUCACCCAUGUUGUAA”, the “apparent Kd” value under setting [1] amounted to 40.1 nM and the “apparent Kd” value under setting [2] came out at 31.9 nM.
“AGUGUGUGGCAGGAUAUGCGAUUUGUCGGUGUUGCAGAAGGGUCUACAUGAGGAUCACCCAUGUGUGCGGUUGA”: the “apparent Kd” value was found to be 184 nM under setting [1] and 309 nM under setting [2].
For the sequence “CGUAGGAUCCAGAAGGCAUGAACAUGAGGAUCACCCAUGUCAAAAUACAUGAGGAUAUGGAUCCUACGAAAAGUGCGAAAGCAC”, the “apparent Kd” value runs as follows: under setting [3], 5.11 nM; under setting [4], 4.38 nM.
As for “AACUUGUCAGGAUAUCUUACAUUUGCAUCUUAGUUACCAUUGGAGAAGGGACAUGAGGAUCACCCAUGUUUGGU”, the “apparent Kd” value is, setting by setting: under setting [1], 37.1 nM; under setting [2], 32.2 nM.
Regarding “AUGCUAGUGUGAGGAUAUUAGACAUGAGGAUCACCCAUGUGUAAGAUCAUGACGAUCACGCAUGAUAAGAAGGUACAUUAGCAU”, the “apparent Kd” value stood at 54.6 nM under setting [1] and 99.7 nM under setting [2].
Take “AUUGUUAAGGUAGGAUAUAGUAAAAUGAUUUAAUUAGAAGGAUCUCACAUGAGGAUCACCCAUGUAAGAGGAUCACCCAUGUAU”: the “apparent Kd” value came to 12.9 nM under setting [1] and 9.73 nM under setting [2].
As for “GGAUAGGACAGAGGAUAUACGUGCUAGAGAUACUAGCGAAAUUUCCUCACAUGAGGAUCACCCAUGUAGAAGGCUGUCCUAUCG”, the “apparent Kd” value under setting [1] amounted to 28.1 nM and the “apparent Kd” value under setting [2] came to 892 nM.
Consider “GGGCUCGGUGUGAGGAUAUGCUCGGGUAAAUCUGGGUAGAAGGCACAUGAGGAUCACCCAUGUAAGCUGGGUCU”, for which the “apparent Kd” value runs as follows: under setting [1], 33.9 nM; under setting [2], 33.9 nM.
Turning to “AAGGGCGUGAUAACGCUCAUUAAAACAUGAGGAUCACCCAUGUAGGAUAUCCUACCGAAAUGGUAGGAGAAGGACAAGCAAUGA”, the “apparent Kd” value was 21.9 nM under setting [1] and 20.8 nM under setting [2].
In the same order, the values of “GGAUAGGACAGAGGAUAUACGUGCUAGAGAUACUAGCAAAAUUUCCUCACAUGAGGAUCACCCAUGUAGAAGGCUGUCCUAUGG” are 16.6 nM and 402 nM.
On to “CCUCCGUAUUAGGAUAUCGUCCAGGAAACUGGACGAGAAGGAAUGACAUGAGGAUCACCCAUGUUAACGUGAUG”, for which the “apparent Kd” value is, setting by setting: under setting [1], 21.5 nM; under setting [2], 50 nM.
For “CCUGGAGGAAAACAGACGAAGUGGCCAGAAGGUGAAUGCCACAUGAGGAUCACCCAUGUUUCGAUCAAGGAUAUGGUUUCUCAC”, the “apparent Kd” value runs as follows: under setting [3], 329 nM; under setting [4], 161 nM.
On to “GCACGAGACUAAGGAUAUGGAGUGUCUACAUUAAACAUGAGGAUCACCCAUGUAGGGAGUAUGAUUCAGAAGGUAGAGACGUGC”, for which the “apparent Kd” value under setting [3] is 331 nM and the “apparent Kd” value under setting [4] stood at 48.3 nM.
As to “UCACGGGAUUGAGGAUAUAUAUUAAUUUUUACAAUAGAAGGCAAAUUGUUAGAUUAUUCACUAUACAUGAGGAUCACCCAUGUU”, the “apparent Kd” value under setting [1] worked out at 23.6 nM and the “apparent Kd” value under setting [2] came out at 21.7 nM.
On to “GCGCUUAUACAGAAGGCCAUAUACAUGAGGAUCACCCAUGUCGAAUCUUGGAGGAUAUGUUAUUAAUUACACGCAGAUGAGCGC”, for which the “apparent Kd” value reads like this: under setting [3], 15.8 nM; under setting [4], 6.19 nM.
“AGAGCCUCGUGAGGAUAUACAUGAGGAUCACCCAUGUAAUAAAGUGAACGGAGGAAACUCCGAAUGUAGAAGGCACGAGGCUCA”: the “apparent Kd” value is, setting by setting: under setting [1], 44.5 nM; under setting [2], 391 nM.
For the sequence “GCCUCACAUGAGGAUCACCCAUGUCAGGAUAUCUCAGCCUCACAUCAAACAAGGCUUCAGAGAAGGGACGUAAA”, the “apparent Kd” value is, setting by setting: under setting [1], 37.4 nM; under setting [2], 77.4 nM.
For the sequence “UCGGCGCGAGGAUAUACGUUUGCGCGUUUUCGUUUGCGCGUACAUGAGGAUCACCCAUGUAGAAGGCGCGCCGC”, the “apparent Kd” value is 15.1 nM under setting [1] and 29.9 nM under setting [2].
On to “ACCAUUUACUAAUUAUCUAUACAUGAGGAUCACCCAUGUUAUGAGGAUAUCAUCGUGAAACACGAUGAGAAGGUAUAGCAUUCG”, for which the “apparent Kd” value reads like this: under setting [1], 18.1 nM; under setting [2], 22.1 nM.
With “AACUAGUCAGGAUAUACGAACAUGUCAAAAAACAUGAAGGGACAUGAGGAUCACCCAUGUAGAAGGGACUAGCA”, the “apparent Kd” value under setting [1] amounted to 37.8 nM and the “apparent Kd” value under setting [2] is 223 nM.
Consider “UCAAUCACUGGAGGAUAUGUACUAAUUUGCGGUUCCUCGAUAUCUCACAUGAGGAUCACCCAUGUACAGAAGGCUAGUCGGAAA”, for which the “apparent Kd” value under setting [1] was 783 nM and the “apparent Kd” value under setting [2] worked out at 99.7 nM.
“ACAUGAGGAUCACCCAUGUAUUUGUAGGAUAUACACAAUUAUUUAUUACUCUAAUUAAUAUGUUUGUAGAAGGACACUGCAUGA”: the “apparent Kd” value by setting is: under setting [1], 11.5 nM; under setting [2], 11.9 nM.
Turning to “CUGAAGAUAUCAGGAUAUCUAUUUCCUACAUGAGGAUCACCCAUGUAGGUGAUCAGCCGAGUAAAGGAGAAGGGAUAUCUUUAG”, the “apparent Kd” value was found to be 27.1 nM under setting [3] and 10.1 nM under setting [4].
Turning to “GGAGCCGGCCUAGGAUAUUUCAUAACAAAACAUGAGGAUCACCCAUGUAGGCCAGAAGGCCUUGGGAAGAAGGAGGUCGGCUCC”, the “apparent Kd” value reads like this: under setting [3], 29.6 nM; under setting [4], 11.7 nM.
As for “UUGUUAGGGAGAGGAUAUUGACAUGAGGAUCACCCAUGUAUUUGGGAGUGUUUACUGAAUUCUCACGAGAAGGCUUACGAAUUU”, the “apparent Kd” value was found to be 550 nM under setting [1] and 471 nM under setting [2].
